Measurements collected from several papers.
Lines come from different studies, so protocols differ.
PDK1: [Pyruvate dehydrogenase (acetyl-transferring)] kinase isozyme 1, mitochondrial (PDK1, Homo sapiens, UniProt Q15118)
AKT2: RAC-beta serine/threonine-protein kinase (AKT2, Homo sapiens, UniProt P31751)

target | test | conditions | endpoint | result | SMILES
Casein kinase I isoform gamma-2 (CSNK1G2, Homo sapiens, UniProt P78368) | binding, competition with immobilised ligand | 1 µM | remaining binding | 100% | Cc1cc([C@@H](C)Nc2ccccc2C(=O)O)c2nc(N3CCC(F)(F)CC3)c(C#N)c(=O)n2c1
Vascular endothelial growth factor receptor 1 (FLT1, Homo sapiens, UniProt P17948) | enzyme activity, inhibitor, radiometric | 1 µM | remaining activity | 95% | CNc1ncc2c(/C=C/C(=O)N3CCC(OC)CC3)nn(Cc3cccc(C(F)(F)F)c3)c2n1
PDK1 | enzyme activity, inhibitor, ATP luminescence | 10 µM | inhibition | 22.7% | CC(=O)Nc1ccc(Oc2ccc(C(=O)C(Cl)Cl)cc2[N+](=O)[O-])cc1
Mast/stem cell growth factor receptor Kit (KIT, Homo sapiens, UniProt P10721) | binding, competition with immobilised ligand | 1 µM | remaining binding | 4.1% | Cc1cc(NC(=O)c2cccc(NC(=O)/C=C/CN(C)C)c2)ccc1Nc1nccc(-c2cccnc2)n1
AKT2 | binding, competition with immobilised ligand | 1 µM | remaining binding | 100% | C=CC(=O)N1CCC(COCC(=O)N2CCN(c3nc(-c4cnc(N)nc4C(F)F)nc(N4CCOC[C@@H]4C)n3)CC2)CC1
PDK1 | enzyme activity, inhibitor, ATP luminescence | 10 µM | inhibition | 20.3% | O=C(c1ccc(Oc2ccc3c(c2)OCO3)c([N+](=O)[O-])c1)C(Cl)Cl
AKT2 | enzyme activity, inhibitor | 1 µM | remaining activity | 132% | COc1cc(-c2cncc3c2CN(C)Cc2cc(N4CCNCC4)ccc2-3)cc(OC)c1OC
PDK1 | enzyme activity, inhibitor, ATP luminescence | 10 µM | inhibition | 36.9% | O=C(c1ccccc1)c1ccc(Oc2ccc(C(=O)C(Cl)Cl)cc2[N+](=O)[O-])cc1
Mitogen-activated protein kinase kinase kinase 19 (MAP3K19, Homo sapiens, UniProt Q56UN5) | cell-free assay, competition with immobilised ligand | 1 µM | inhibition | > 65% | Cc1ncsc1-c1ccc(CNC(=O)[C@@H]2C[C@@H](O)CN2C(=O)[C@@H](NC(=O)CCCCCCCCNC(=O)CN2CCN(C(=O)c3ccc(Nc4nc(C5CC5)cn5c(-c6cn[nH]c6)cnc45)c(F)c3)CC2)C(C)(C)C)cc1
